Shown are actives, neighbours in structure and some others; about 2% of the full set was active somewhere.
NR2E3 ag-1: NR2E3 (human) agonism; Q9Y5X4; GST-NR2E3/biotin-RetCOR TR-FRET, 1536-well; inhibition of corepressor binding, % at 4.78 µM; hit rate 0.12% among 320,000; AID 2300;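 active = percent inhibition above the cutoff of mean plus 3 SD of all tested compounds, set per screening campaign, cut at about 20% in these data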;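 note: 0% = DMSO wells and 100% = biotin wells as full block of FRET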
Target sequence (Q9Y5X4 whole entry, looked up): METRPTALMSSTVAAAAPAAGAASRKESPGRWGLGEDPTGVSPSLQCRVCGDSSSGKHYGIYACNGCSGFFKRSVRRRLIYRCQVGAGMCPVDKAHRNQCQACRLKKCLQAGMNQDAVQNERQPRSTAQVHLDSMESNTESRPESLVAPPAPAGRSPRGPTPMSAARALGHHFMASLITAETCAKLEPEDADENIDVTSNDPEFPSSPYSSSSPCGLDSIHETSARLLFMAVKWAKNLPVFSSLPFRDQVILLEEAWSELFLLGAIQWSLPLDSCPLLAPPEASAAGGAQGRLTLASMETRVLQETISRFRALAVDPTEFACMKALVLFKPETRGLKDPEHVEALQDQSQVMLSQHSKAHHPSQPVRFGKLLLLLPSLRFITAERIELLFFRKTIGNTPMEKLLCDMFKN
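Material: NR2E3–RetCOR corepressor complex | Quantity: 1.35 nM GST-tagged NR2E3 final | Schedule: 5 h at 4 °C | Replication: Singlicate compound wells | Reagent: RetCOR corepressor, biotinylated, 7 nM | Controls: Biotin wells as high control, 0.6% DMSO wells as low control | Signal: TR-FRET, Eu(K)-anti-GST donor, streptavidin-D2 acceptor, ex 340, em 617/671 nm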
EBV LMP1 NFkB: reduces LMP1-driven NF-kappaB luciferase signal; LMP1-induced NF-kappaB luciferase reporter cells, luminescence; inhibition, % at 12.5 µM; hit rate 0.69% among 350,000; AID 504558; in the data active = inhibition above about 41%; inconclusive = no clear call, values can overlap the other calls;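 note: 0% = neutral control wells and 100% = reference inhibitor control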
HIF activator: HIF pathway transcriptional activation; U2OS HRE-luciferase reporter, luminescence; normalized: DMSO 0%, desferrioxamine 100%; activation, % at 7.5 µM (by protocol); hit rate 0.32% among 300,000; AID 1910;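 active = mean activation of at least 10% of the iron chelator positive control signal, with at least half of replicates also reaching 10%; inconclusive = mean and replicate majority disagree about reaching 10%; inactive = mean and most replicates under 10%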
TROY NFkB inh: inhibitors of TROY-dependent NF-kB signaling | hit rate 0.98% among 360,000 | Q293 LMP1-TROYcd NF-kB luciferase reporter, 4 h | AID 1347056 | inhibition, % at 10 µM;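 active = compounds whose plate-normalised and pattern-corrected inhibition of the luciferase reporter signal at the single screening dose is 50% or more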
NR2E3 ag-2: agonists of human NR2E3 nuclear receptor; Q9Y5X4; CHO-S Gal4-NCOR/VP16-NR2E3 two-hybrid, luciferase; inhibition of corepressor binding, % at 3.98 µM; hit rate 0.35% among 360,000;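 active = inhibition above the mean of all tested compounds plus 3 SD, cut at about 70% in these data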;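 note: 0% = DMSO with NR2E3 transfected cells and 100% = cells lacking NR2E3 construct; higher means lower luciferase signal from less NR2E3 corepressor binding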
Starred values were filed as active, the others as inactive; ? = inconclusive; / = no result shown; + = active, no number.

SMILES	NR2E3 ag-1	EBV LMP1 NFkB	HIF activator	TROY NFkB inh	NR2E3 ag-2
CC(=O)N1CCc2cc(S(=O)(=O)NCCCN3CCCCC3)ccc21	0	5	-1	3	8
CCCCC(CC)CO (stereo not drawn)	/	-10	/	10	-12
O=S(=O)(NC1CCCC1)c1ccc(F)cc1F	/	5	/	-11	-24
Cc1ccc(-c2csc(N/N=C/c3ccco3)n2)cc1	1	-52	3	-12	-11
COc1ccc(/C=C2/SC(=S)N(c3ccc(S(=O)(=O)Nc4nccs4)cc3)C2=O)cc1	-2	6	0	54*	-9
CN(C(=O)C1CCC(=O)N(CCCN2CCCC2=O)C1)C(C1CC1)C1CC1 (stereo not drawn)	0	-7	0	6	-1
COc1ccc(N2CCN(C(=O)c3ccc4c(c3)NC(=O)C(CSCc3ccccc3F)N4)CC2)cc1 (stereo not drawn)	/	1	/	10	9
CCC(=O)N(c1nnc(SCC(=O)NN2C(=O)NC3(CCCCC3)C2=O)s1)C1CC1	5	1	/	-3	-40
COc1ccc(N2CCN(C(CNC(=O)c3cccs3)c3ccco3)CC2)cc1 (stereo not drawn)	0	-4	0	-26	-12
CC1=NNC(=O)C1CC(=O)N/N=C/c1cccs1 (stereo not drawn)	-5	-3	-1	54*	15
COc1ccc2oc(C(=O)OC(C)C(=O)NC3(C#N)CCCCC3)c(C)c2c1 (stereo not drawn)	-2	0	-1	4	-16
COc1ccc(-c2c(C(=O)c3ccc(Br)cc3)[nH]c(N)c2C(=O)c2ccccc2)cc1OC	/	/	/	17	2
COc1ccc(CCN2C(=O)COc3ccccc3C2C(=O)NC(C)(C)C)cc1OC (stereo not drawn)	/	/	/	-11	-10
O=C(Nc1ccccc1)c1nnsc1S(=O)c1ccc(Cl)cc1 (stereo not drawn)	-3	-21	2	-11	-66
CCCCC(CCc1ccccn1)C(=O)c1ccccc1 (stereo not drawn)	/	-13	/	-38	-33
COc1ccc(CNC(=O)Cc2nn(C)c(=O)c3ccccc23)cc1	-4	-12	/	14	102*
C/C(=N\NC(=O)c1cc(Br)ccc1O)c1ccccn1	/	4	-1	-69	-10
COc1ccc(N2CCN(CCNC(=O)Nc3ccc(C)cc3Cl)CC2)cc1	0	6	-28	-6	-8
COc1ccc(NC(=O)COC(=O)Cn2cnc3ccccc32)cc1	/	1	/	2	-5
CC(C)C(=O)NC(c1cccc([N+](=O)[O-])c1)c1ccc2cccnc2c1O (stereo not drawn)	-1	52*	95*	-11	-9
Cc1cccc(C(=O)O/N=C(\N)c2ccccn2)c1	5	38	-4	85*	-54
CC(=O)OCC1OC(Nc2cccc(C)c2)C(OC(C)=O)C(OC(C)=O)C1OC(C)=O (stereo not drawn)	-3	53*	/	-8	4
S=C1SCN(Cc2ccccc2)CN1Cc1ccccc1	/	33	2	2	-13
CN(C)c1ccc(CC(=O)N2CCCC(c3cc(C(=O)Nc4ccccc4)no3)C2)cc1 (stereo not drawn)	/	/	/	76*	11
O=C(NCCCN1CCCC1=O)Nc1ccccc1F	4	-4	1	-10	-37
SMILES	NR2E3 ag-1	EBV LMP1 NFkB	HIF activator	TROY NFkB inh	NR2E3 ag-2
CC1CCc2c(sc3ncnc(SCC(=O)N(C)C4CCS(=O)(=O)C4)c23)C1 (stereo not drawn)	/	-3	/	-25	20
CC(C)C(=O)NC(c1ccc([N+](=O)[O-])cc1)c1c(O)ccc2ccccc12 (stereo not drawn)	2	5	0	20	-25
Cc1ccc(N/N=C(\C#N)C(N)=S)cc1C	-2	?	1	58*	-9
CC[n+]1c(/C=C/N(C)c2ccccc2)n(-c2ccccc2)c2ccc(-c3nc4ccccc4s3)cc21	-1	51*	-2	64*	91*
CC1CN(C(=S)Nc2ccc(F)cc2F)CC(C)O1 (stereo not drawn)	3	2	1	11	-4
Cc1ccccc1-c1nc(-c2ccccn2)no1	7	61*	-7	81*	-79
Cc1cc(C=C2C(=O)c3ccccc3C2=O)c(C)n1-c1ccccc1	2	13	-3	31	-8
c1ccc(-c2nnc(SCc3ccncc3)o2)cc1	/	-5	/	-47	-23
CC(C)(C)c1ccc(C(=O)Nc2cccc3c(=O)[nH][nH]c(=O)c23)cc1	-2	37	0	53*	19
COCCn1c(C)cc(C2=NNC(=Nc3ccccc3)SC2)c1C	1	3	1	82*	23
COc1ccc(CN(C)CC(=O)Nc2cccc(S(=O)(=O)N3CCCC3)c2)cc1F	/	2	/	3	3
O=C(c1ccc(F)cc1)N1CCC(C(=O)N2CCN(S(=O)(=O)c3cccc(Cl)c3)CC2)CC1	1	-9	0	-5	-28
CC(=O)Nc1ccc(CN2C(=O)C(Cc3ccccc3)ON=C2c2cccc(F)c2)cc1 (stereo not drawn)	/	/	/	83*	-19
Cc1cc(/C=C2\Cc3ccccc3C2=O)c(C)n1-c1ccccc1	-1	44*	-4	6	-46
Cc1ccccc1NC(=O)c1ccccc1O	4	-3	408*	-23	-37
O=C1CCCc2cc3c(cc21)CC1(C3)Cc2cc3c(cc2C1)C(=O)CCC3	-2	20	0	61*	-15
Cc1sc2ncnc(N3CCC(C(=O)NNC(=O)COc4ccc(Cl)cc4)CC3)c2c1C	/	-6	/	50*	-15
COc1cc(C2NC(=O)NC(C)=C2C(=O)OC2CCCC(C)C2)cc(Br)c1O (stereo not drawn)	-2	49*	-1	11	7
CN=c1scc(-c2ccc(F)cc2)n1/N=C/c1ccc(O)c(O)c1	/	9	/	76*	-54
Cc1ccc(C2=NN(C(=O)CN3CCN(C4CCS(=O)(=O)C4)CC3)C(c3ccco3)C2)cc1 (stereo not drawn)	1	35	/	66*	-11
O=C(CCCN1C(=O)/C(=C/c2ccccc2Cl)SC1=S)Nc1cccnc1	-1	58*	-1	29	44
C=CCN(c1ccc(C(=O)Nc2ccc3c(c2)OCO3)cc1)S(C)(=O)=O	-5	-4	0	-2	-9
CN1CCN(Cc2nc3ccccc3c(=O)n2Cc2nc(-c3ccc4ccccc4c3)cs2)CC1	-2	6	-3	41	1
Cc1cc(C)n(CCNS(=O)(=O)c2ccccc2)n1	-1	3	0	0	-15
COc1cc(C(=O)N2CCN(C(=O)Cc3ccccc3)CC2)cc(OC)c1OC	2	2	13*	6	-6
Cc1ccc(NC(=O)CSc2nn(-c3ccc(Cl)cc3)c(=S)s2)cc1S(=O)(=O)N(C)C	3	19	-1	52*	4
Cc1cccc(C)c1Nc1nc2ccccc2o1	4	64*	0	8	-10
CCc1ccccc1NC(=O)CN(C)C(=O)Cn1ncc(Cl)c(Cl)c1=O	0	71*	-9	11	4
Cc1noc2ncnc(Sc3ccc(Br)cc3)c12	0	8	5	64*	-1
CCc1ccc(N2CC(C(=O)Nc3ccc4c(c3)OCCO4)CC2=O)cc1 (stereo not drawn)	2	10	-1	55*	28

Source: PubChem (several laboratories)
